For experiment [1], the target named is T1, ceramide-specific glucosyltransferase (Mus musculus, UniProt O88693).
T1 sequence (O88693 1-394): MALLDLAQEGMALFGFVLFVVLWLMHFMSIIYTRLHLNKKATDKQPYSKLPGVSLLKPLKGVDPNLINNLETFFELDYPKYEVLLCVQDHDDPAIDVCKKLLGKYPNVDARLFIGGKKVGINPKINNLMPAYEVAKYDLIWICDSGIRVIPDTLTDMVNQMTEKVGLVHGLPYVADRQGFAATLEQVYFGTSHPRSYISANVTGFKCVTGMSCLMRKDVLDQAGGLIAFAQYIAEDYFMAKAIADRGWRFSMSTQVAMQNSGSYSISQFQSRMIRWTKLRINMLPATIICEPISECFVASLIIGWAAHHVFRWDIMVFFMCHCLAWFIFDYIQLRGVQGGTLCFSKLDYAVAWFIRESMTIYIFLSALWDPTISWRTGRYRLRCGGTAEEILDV
Put plainly: Ceramide-specific glucosyltransferase assay, mouse testicular microsomes. The class given is biochemical, C57BL/6 mouse. As to conditions: for ceramide-specific glucosyltransferase IC50 (C57BL/6, mouse): mouse testicular microsomes, n.i. = no inhibition at 1000 µM concentration.

Experiment [2] has as its target T2, ceramide-specific glucosyltransferase (Rattus norvegicus, UniProt Q9R0E0).
T2 sequence (Q9R0E0 1-394): T1 sequence (O88693 1-394) with D96E, K164R, R249K, T377A
The experiment can be described thus: Ceramide-specific glucosyltransferase assay, rat testicular microsomes. As to conditions: for ceramide-specific glucosyltransferase IC50 (LE rat): rat testicular microsomes, n.i. = no inhibition at 1000 µM concentration. Format: biochemical, Long Evans (LE) rat.

Experiment [3] concerns the target T3, testicular β-glucosidase 2 (Rattus norvegicus, UniProt Q5M868).
T3 sequence (Q5M868 1-912): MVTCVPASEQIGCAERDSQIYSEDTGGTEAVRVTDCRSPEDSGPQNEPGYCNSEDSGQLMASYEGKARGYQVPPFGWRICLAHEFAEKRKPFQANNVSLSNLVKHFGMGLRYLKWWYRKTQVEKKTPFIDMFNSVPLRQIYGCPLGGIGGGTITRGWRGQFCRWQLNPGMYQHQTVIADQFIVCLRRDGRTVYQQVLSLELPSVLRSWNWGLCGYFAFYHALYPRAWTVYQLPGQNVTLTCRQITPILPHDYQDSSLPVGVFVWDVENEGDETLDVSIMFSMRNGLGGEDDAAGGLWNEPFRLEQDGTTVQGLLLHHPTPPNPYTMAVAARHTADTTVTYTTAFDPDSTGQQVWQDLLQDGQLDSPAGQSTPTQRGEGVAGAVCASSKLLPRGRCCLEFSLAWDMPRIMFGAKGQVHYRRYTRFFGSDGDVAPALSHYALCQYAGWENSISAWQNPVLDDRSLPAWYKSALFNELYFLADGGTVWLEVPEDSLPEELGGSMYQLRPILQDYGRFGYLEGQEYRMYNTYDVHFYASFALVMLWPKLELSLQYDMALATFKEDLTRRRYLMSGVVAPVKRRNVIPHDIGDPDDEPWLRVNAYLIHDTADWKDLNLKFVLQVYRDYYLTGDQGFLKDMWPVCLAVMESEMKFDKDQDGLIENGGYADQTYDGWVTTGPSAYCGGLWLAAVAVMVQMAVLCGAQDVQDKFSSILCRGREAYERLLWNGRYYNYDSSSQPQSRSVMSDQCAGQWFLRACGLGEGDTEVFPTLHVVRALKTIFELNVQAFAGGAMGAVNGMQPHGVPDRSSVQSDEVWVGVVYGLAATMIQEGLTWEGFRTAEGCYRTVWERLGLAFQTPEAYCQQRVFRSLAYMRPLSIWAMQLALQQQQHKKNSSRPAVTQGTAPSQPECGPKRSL
Put plainly: Testicular glucosidase assay. Format: biochemical, Long Evans (LE) rat.

The subject of experiment [4] is α-glucosidase (Saccharomyces cerevisiae). The experiment can be described thus: Glycosidase inhibition assay, α-glucosidase. Format: biochemical. As to conditions: 100 µM compound; substrate at Km.
The next experiment concerns β-glucosidase (almond). The experiment can be described thus: Glycosidase inhibition assay, β-glucosidase. As to conditions: substrate at Km; for β-Glc % Ra (% remaining activity at 100 µM): 100 µM compound. The class given is biochemical. A digest of the protocol:
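Enzyme is added last; incubation is 4–5 min at room temperature, then 0.2 M sodium borate (pH 9.8) quenches. Absorbance at 405 nm gives % remaining activity at 100 µM compound. IC50 comes from non-linear fitting of relative activity versus concentration to a Hill-slope equation.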

Experiment [5] addresses α-galactosidase (green coffee beans) (Coffea arabica, UniProt Q42656). The experiment can be described thus: biochemical. As to conditions: for remaining activity at 100 µM: read-out: α-Gal % Ra (% remaining activity at 100 µM).
In experiment [6] the target is β-galactosidase (Escherichia coli) (Escherichia coli, UniProt P00722). The experiment can be described thus: biochemical. As to conditions: for remaining activity at 100 µM: read-out: β-Gal % Ra (% remaining activity at 100 µM).
In experiment [7] the target is T4, α-mannosidase (jack bean) (Canavalia ensiformis, UniProt C0HJB3).
T4 sequence (C0HJB3 1-562 limits assumed): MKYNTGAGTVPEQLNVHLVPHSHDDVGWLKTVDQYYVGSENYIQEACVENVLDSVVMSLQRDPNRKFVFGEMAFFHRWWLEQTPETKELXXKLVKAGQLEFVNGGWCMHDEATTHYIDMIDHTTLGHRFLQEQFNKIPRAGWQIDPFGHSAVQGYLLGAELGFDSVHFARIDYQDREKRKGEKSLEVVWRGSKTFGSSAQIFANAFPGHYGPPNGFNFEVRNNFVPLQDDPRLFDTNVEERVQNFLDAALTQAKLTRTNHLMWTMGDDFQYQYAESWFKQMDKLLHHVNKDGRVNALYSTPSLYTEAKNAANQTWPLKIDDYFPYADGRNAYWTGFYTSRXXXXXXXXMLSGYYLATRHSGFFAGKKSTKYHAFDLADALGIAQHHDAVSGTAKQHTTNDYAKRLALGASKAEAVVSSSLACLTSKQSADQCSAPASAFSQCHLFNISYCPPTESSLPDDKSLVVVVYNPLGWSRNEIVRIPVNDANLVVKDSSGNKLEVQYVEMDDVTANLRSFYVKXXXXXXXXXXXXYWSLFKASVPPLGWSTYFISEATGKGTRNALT
T4 sequence (C0HJB3 563-981 partner limits assumed): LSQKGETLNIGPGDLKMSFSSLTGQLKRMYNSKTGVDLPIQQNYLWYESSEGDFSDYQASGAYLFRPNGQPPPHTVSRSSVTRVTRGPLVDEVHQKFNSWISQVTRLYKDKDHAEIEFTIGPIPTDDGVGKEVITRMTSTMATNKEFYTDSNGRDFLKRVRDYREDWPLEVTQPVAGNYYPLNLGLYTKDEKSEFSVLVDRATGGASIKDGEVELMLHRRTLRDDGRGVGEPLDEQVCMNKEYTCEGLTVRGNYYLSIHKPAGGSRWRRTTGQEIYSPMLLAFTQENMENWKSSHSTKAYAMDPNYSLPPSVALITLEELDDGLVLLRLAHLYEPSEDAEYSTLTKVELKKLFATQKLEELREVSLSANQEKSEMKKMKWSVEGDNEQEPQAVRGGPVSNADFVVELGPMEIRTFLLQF
The experiment can be described thus: Glycosidase inhibition assay, α-mannosidase. Format: biochemical. As to conditions: for remaining activity at 100 µM: read-out: α-Man % Ra (% remaining activity at 100 µM). A digest of the protocol: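 Enzyme starts the reaction with test compound at 100 µM. After 4–5 min at room temperature, 0.2 M sodium borate (pH 9.8) quenches it. Absorbance is read at 405 nm and reported as % remaining activity.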

In experiment [8] the test system is β-mannosidase (Roman snail). The experiment can be described thus: Glycosidase inhibition assay, β-mannosidase. Format: biochemical. As to conditions: 100 µM compound; substrate at Km. A digest of the protocol:
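Test compound is at 100 µM. Enzyme addition starts the reaction, which runs 4–5 min at room temperature before quenching with 0.2 M sodium borate (pH 9.8). Absorbance is read at 405 nm and given as % remaining activity.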

The mark [9] stands for this setting: 100 µM compound, substrate at Km.

Where a chain is given by its changes, count along the chain named.

This is an account of results in publication PMC3431965 (The Journal of organic chemistry, 2012).

β-galactosidase (Escherichia coli), sequence (P00722 2-1024): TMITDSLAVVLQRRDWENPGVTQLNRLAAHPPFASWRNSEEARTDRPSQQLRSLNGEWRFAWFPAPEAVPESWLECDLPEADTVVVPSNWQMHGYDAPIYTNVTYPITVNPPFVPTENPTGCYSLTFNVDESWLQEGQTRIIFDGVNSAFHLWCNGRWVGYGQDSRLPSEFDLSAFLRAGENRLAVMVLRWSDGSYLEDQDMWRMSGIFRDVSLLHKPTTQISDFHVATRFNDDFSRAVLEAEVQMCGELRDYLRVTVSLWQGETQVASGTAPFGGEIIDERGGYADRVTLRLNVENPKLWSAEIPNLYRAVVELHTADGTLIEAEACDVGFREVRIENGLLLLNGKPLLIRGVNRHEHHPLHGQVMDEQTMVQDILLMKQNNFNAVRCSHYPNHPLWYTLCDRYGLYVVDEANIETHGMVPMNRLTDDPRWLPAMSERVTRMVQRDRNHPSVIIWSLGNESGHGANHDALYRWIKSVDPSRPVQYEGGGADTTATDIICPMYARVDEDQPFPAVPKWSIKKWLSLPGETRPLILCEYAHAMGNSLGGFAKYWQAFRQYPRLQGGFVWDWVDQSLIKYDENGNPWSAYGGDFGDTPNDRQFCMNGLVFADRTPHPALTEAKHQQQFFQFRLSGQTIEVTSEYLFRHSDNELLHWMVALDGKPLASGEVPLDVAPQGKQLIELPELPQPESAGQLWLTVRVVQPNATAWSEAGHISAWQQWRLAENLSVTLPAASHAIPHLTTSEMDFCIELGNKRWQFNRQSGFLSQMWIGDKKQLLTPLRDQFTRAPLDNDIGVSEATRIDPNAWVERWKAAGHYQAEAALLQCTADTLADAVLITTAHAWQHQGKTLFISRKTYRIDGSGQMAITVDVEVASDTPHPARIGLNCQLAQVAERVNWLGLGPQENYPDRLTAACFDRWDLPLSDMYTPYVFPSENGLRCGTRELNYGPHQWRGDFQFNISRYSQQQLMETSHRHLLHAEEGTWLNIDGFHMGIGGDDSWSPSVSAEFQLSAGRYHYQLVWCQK
α-galactosidase (green coffee beans), sequence (Q42656 16-378): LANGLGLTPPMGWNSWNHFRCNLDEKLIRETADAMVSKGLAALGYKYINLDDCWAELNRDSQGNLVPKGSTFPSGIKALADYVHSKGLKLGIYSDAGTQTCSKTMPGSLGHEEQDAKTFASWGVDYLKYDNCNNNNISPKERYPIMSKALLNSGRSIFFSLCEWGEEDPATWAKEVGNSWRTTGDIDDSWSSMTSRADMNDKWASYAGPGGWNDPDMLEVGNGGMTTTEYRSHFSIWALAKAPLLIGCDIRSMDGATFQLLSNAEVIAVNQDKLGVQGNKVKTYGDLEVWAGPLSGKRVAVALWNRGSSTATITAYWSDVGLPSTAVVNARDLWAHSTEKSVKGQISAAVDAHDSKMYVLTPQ

By IC50 is commonly meant the concentration that gives 50% inhibition. For orientation: remaining activity means the activity still measured, relative to the control. With `CCCCCCCCCN1[C@H](CO)C(O)[C@H]1CO` [Compound 23, ((2R,4R)-3-Hydroxy-1-nonylazetidine-2,4-diyl)dimethanol], the IC50 in experiment [1], in [2] and in experiment [3] was over 300 µM in each case. In addition, the “α-Glc % Ra (% remaining activity at 100 µM)” value in experiment [4] stood at 100%. In addition, in the experiment on β-glucosidase (almond), the “β-Glc % Ra (% remaining activity at 100 µM)” value is recorded as 95%. Also, the results for the remaining activity at 100 µM in experiment [5], in experiment [6] and in experiment [7] were 99%, 88% and 100%, respectively. In addition, in experiment [8], the “β-Man % Ra (% remaining activity at 100 µM)” value is given as 115%.

For `CCCCN1[C@H](CO)C(O)[C@H]1CO` [Compound 22, ((2R,4R)-1-Butyl-3-hydroxyazetidine-2,4-diyl)dimethanol], the IC50 in [1], in experiment [2] and in experiment [3] was over 300 µM each time. The “α-Glc % Ra (% remaining activity at 100 µM)” value in experiment [4] is 100%. Also, the “β-Glc % Ra (% remaining activity at 100 µM)” value in the experiment with β-glucosidase (almond) worked out at 93%. Further, the figures for the remaining activity at 100 µM in experiment [5], in experiment [6] and in experiment [7] were 100%, 99% and 99%, respectively. Further, the “β-Man % Ra (% remaining activity at 100 µM)” value in experiment [8] was 99%.

As to `CCCCCCCCCN1CCC[C@@H](O)[C@H](O)[C@@H](O)C1` [Compound 2, (3S,4S,5R)-1-Nonylazocane-3,4,5-triol], in experiment [1], the “ceramide-specific glucosyltransferase IC50 (C57BL/6, mouse)” value is listed as “n.i”. Besides, the “ceramide-specific glucosyltransferase IC50 (LE rat)” value in experiment [2] is given as “n.i”. Besides, the IC50 in experiment [3] turned out to be 803 µM; on β-glucosidase (almond) (read-out: β-Glc IC50), 92 µM. For the same molecule, in experiment [4], the “α-Glc % Ra (% remaining activity at 100 µM)” value amounted to 84%. In addition, in the experiment on β-glucosidase (almond), the “β-Glc % Ra (% remaining activity at 100 µM)” value was found to be 43%. Further, the figures for the remaining activity at 100 µM in experiment [5], in experiment [6] and in [7] were 100%, 92% and 100%, respectively. Besides, the “β-Man % Ra (% remaining activity at 100 µM)” value in experiment [8] amounted to 93%.

Take `CCCCN1[C@@H](CO)C(O)[C@@H]1CO` [Compound 26, ((2S,4S)-1-Butyl-3-hydroxyazetidine-2,4-diyl)dimethanol]: the IC50 in experiment [1], in [2] and in [3] was over 300 µM each time. Besides, the “α-Glc % Ra (% remaining activity at 100 µM)” value in [4] is recorded as 90%. Moreover, the “β-Glc % Ra (% remaining activity at 100 µM)” value in the experiment with β-glucosidase (almond) was determined as 82%. In addition, the remaining activity at 100 µM in experiment [5] amounted to 98%; in [6], 96%; in experiment [7] it was 98%. Further, the “β-Man % Ra (% remaining activity at 100 µM)” value in experiment [8] is recorded as 95%.

With `CCCCCCCCCN1[C@@H](CO)C(O)[C@@H]1CO` [Compound 27, ((2S,4S)-3-Hydroxy-1-nonyl-azetidine-2,4-diyl)dimethanol], the IC50 in experiment [1] was over 300 µM; in [2], over 300 µM; in experiment [3], 70 µM. Further, the “α-Glc % Ra (% remaining activity at 100 µM)” value in experiment [4] turned out to be 100%. Also, the “β-Glc % Ra (% remaining activity at 100 µM)” value in the experiment with β-glucosidase (almond) is 95%. Moreover, the remaining activity at 100 µM was found to be 57% in experiment [5], 99% in experiment [6] and 99% in experiment [7]. The “β-Man % Ra (% remaining activity at 100 µM)” value in experiment [8] is 106%.

With `CCCCN1C[C@@H](O)[C@@H](O)[C@@H](O)[C@H](O)[C@@H](O)C1` [Compound 5, (3S,4R,5S,6R,7R)-1-Butylazocane-3,4,5,6,7-pentaol], the “ceramide-specific glucosyltransferase IC50 (C57BL/6, mouse)” value in experiment [1] is given as “n.i”. Also, the “ceramide-specific glucosyltransferase IC50 (LE rat)” value in experiment [2] was “n.i”. In [3] (rat testicular microsomes, n.i. = no inhibition at 1000 µM concentration), the “β-glucosidase 2 IC50 (LE rat)” value is “did not show inhibitory activity and n.i”. Also, in experiment [4], the “α-Glc % Ra (% remaining activity at 100 µM)” value is on record as 89%. For the same molecule, the “β-Glc % Ra (% remaining activity at 100 µM)” value in the experiment on β-glucosidase (almond) is listed as 87%. The “α-Gal % Ra (% remaining activity at 100 µM)” value in experiment [5] (setting [9]) amounted to 100%. Also, in experiment [6] (setting [9]), the “β-Gal % Ra (% remaining activity at 100 µM)” value came to 95%. The “α-Man % Ra (% remaining activity at 100 µM)” value in experiment [7] (setting [9]) came to 100%. The “β-Man % Ra (% remaining activity at 100 µM)” value in experiment [8] is 100%.

In the case of `CCCCCCCCCN1C/C=C\[C@@H](O)[C@H](O)[C@@H](O)C1` [Compound 4, (3S,4S,5R,Z)-1-Nonyl-1,2,3,4,5,8-hexahydroazocine-3,4,5-triol], in experiment [1], the “ceramide-specific glucosyltransferase IC50 (C57BL/6, mouse)” value is recorded as “n.i”. Further, the “ceramide-specific glucosyltransferase IC50 (LE rat)” value in experiment [2] was “n.i”. In [3], this molecule came in with an IC50 of 904 µM. Moreover, in experiment [4], the “α-Glc % Ra (% remaining activity at 100 µM)” value turned out to be 90%. Besides, the “β-Glc % Ra (% remaining activity at 100 µM)” value in the experiment on β-glucosidase (almond) is 44%. Further, the remaining activity at 100 µM was found to be 100% in [5], 90% in experiment [6] and 100% in [7]. Moreover, in experiment [8], the “β-Man % Ra (% remaining activity at 100 µM)” value amounted to 99%.
